Measurements reported in ChEMBL document CHEMBL4049453, “Discovery of Mixed Pharmacology Melanocortin-3 Agonists and Melanocortin-4 Receptor Tetrapeptide Antagonist Compounds (TACOs) Based on the Sequence Ac-Xaa1-Arg-(pI)DPhe-Xaa4-NH2” (J Med Chem, 2017).
Calls of active or inactive are those of the source. No cut-off for these calls is given here. Non-standard residues stand in square brackets, D forms with d. Residues, ends and D or L forms follow the SMILES beside them. Bip = N[C@@H](Cc1ccc(-c2ccccc2)cc1)C(=O)O; dPhe(4-I) = N[C@H](Cc1ccc(I)cc1)C(=O)O; 2Nal = N[C@@H](Cc1ccc2ccccc2c1)C(=O)O; d2Nal = N[C@H](Cc1ccc2ccccc2c1)C(=O)O; Bta = N[C@@H](Cc1csc2ccccc12)C(=O)O

How the values were obtained:
Melanocortin receptor 4 = Melanocortin receptor 4 (Mus musculus, UniProt P56450); assay: Agonist activity at mouse MC4R expressed in HEK293 cells assessed as induction of cAMP accumulation up to 100 uM after 2 hrs by alpha screen assay relative to NDP-MSH; type: cell-based; conditions: read-out: Activity
Sequence of Melanocortin receptor 4 (P56450 whole entry): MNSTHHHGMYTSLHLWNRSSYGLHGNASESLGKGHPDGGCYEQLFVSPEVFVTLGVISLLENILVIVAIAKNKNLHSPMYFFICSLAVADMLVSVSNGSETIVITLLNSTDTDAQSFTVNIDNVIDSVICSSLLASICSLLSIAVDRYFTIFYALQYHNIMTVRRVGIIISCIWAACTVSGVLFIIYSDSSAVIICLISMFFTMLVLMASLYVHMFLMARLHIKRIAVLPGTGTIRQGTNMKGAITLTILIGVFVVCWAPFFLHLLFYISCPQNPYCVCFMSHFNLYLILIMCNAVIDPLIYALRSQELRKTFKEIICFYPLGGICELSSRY

[1] = biological target: Melanocortin receptor 3 (Mus musculus) (UniProt P33033); assay: Antagonist activity at mouse MC3R expressed in HEK293 cells assessed as inhibition of NDP-MSH induced-cAMP accumulation up to 10 uM after 2 hrs by alpha screen assay; type: functional, cell-based
Sequence of Melanocortin receptor 3 (Mus musculus) (P33033 whole entry): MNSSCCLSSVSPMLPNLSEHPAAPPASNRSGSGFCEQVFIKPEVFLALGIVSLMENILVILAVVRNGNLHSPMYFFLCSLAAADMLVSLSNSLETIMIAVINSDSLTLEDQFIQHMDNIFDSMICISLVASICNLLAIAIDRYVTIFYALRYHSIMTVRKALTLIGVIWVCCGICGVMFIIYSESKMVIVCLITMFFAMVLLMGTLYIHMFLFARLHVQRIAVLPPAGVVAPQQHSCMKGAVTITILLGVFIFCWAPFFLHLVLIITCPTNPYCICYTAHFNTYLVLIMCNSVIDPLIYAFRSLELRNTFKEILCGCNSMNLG
Summary of the method: (§1)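 mouse MC3R or MC4R in stably transfected HEK293 cells, AlphaScreen cAMP assay (IBMX stimulation buffer, 2 h RT incubation, then 2 h with donor-bead lysis mix). […] Run in triplicate.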

[2] = biological target: Melanocortin receptor 4 (Mus musculus) (UniProt P56450); assay: Antagonist activity at mouse MC4R expressed in HEK293 cells assessed as inhibition of NDP-MSH induced-cAMP accumulation up to 10 uM after 2 hrs by alpha screen assay; type: functional, cell-based; summary of the method: as §1
Sequence of Melanocortin receptor 4 (Mus musculus) (P56450 whole entry): as the sequence (P56450 whole entry) above

| Emax (Melanocortin receptor 4) [%] | inhibition [1] | inhibition [2] | SMILES |
| --- | --- | --- | --- |
| < 20 | – | – | CC(=O)N[C@@H](CCCNC(=N)N)C(=O)N[C@@H](CCCNC(=N)N)C(=O)N[C@H](Cc1ccc(I)cc1)C(=O)N[C@@H](Cc1ccc2ccccc2c1)C(N)=O |
| < 20 | – | – | CC(=O)N[C@@H](Cc1ccc2ccccc2c1)C(=O)N[C@@H](CCCNC(=N)N)C(=O)N[C@H](Cc1ccc(I)cc1)C(=O)N[C@@H](Cc1csc2ccccc12)C(N)=O (Ac-[2Nal]R[dPhe(4-I)][Bta]-NH2) |
| < 20 | inactive | inactive | CC(=O)N[C@@H](Cc1ccc2ccccc2c1)C(=O)N[C@@H](CCCNC(=N)N)C(=O)N[C@H](Cc1ccc(I)cc1)C(=O)N[C@H](Cc1ccc2ccccc2c1)C(N)=O (Ac-[2Nal]R[dPhe(4-I)][d2Nal]-NH2) |
| < 20 | – | inactive | CC(=O)N[C@@H](Cc1ccc(-c2ccccc2)cc1)C(=O)N[C@@H](CCCNC(=N)N)C(=O)N[C@H](Cc1ccc(I)cc1)C(=O)N[C@@H](Cc1csc2ccccc12)C(N)=O (Ac-[Bip]R[dPhe(4-I)][Bta]-NH2) |
| < 20 | – | – | CC(=O)N[C@@H](Cc1csc2ccccc12)C(=O)N[C@@H](CCCNC(=N)N)C(=O)N[C@H](Cc1ccc(I)cc1)C(=O)N[C@@H](Cc1csc2ccccc12)C(N)=O (Ac-[Bta]R[dPhe(4-I)][Bta]-NH2) |
| < 20 | inactive | – | CC(=O)NC(Cc1ccccc1)C(=O)N[C@@H](CCCNC(=N)N)C(=O)N[C@H](Cc1ccc(I)cc1)C(=O)N[C@@H](Cc1ccc2ccccc2c1)C(N)=O (stereo in doubt) |
| < 20 | inactive | – | CC(=O)N[C@@H](Cc1ccc(-c2ccccc2)cc1)C(=O)N[C@@H](CCCNC(=N)N)C(=O)N[C@H](Cc1ccc(I)cc1)C(=O)NC(Cc1ccccc1)C(N)=O (stereo in doubt) |
| < 20 | – | – | CC(=O)NC(Cc1ccccc1)C(=O)N[C@@H](CCCNC(=N)N)C(=O)N[C@H](Cc1ccc(I)cc1)C(=O)N1Cc2ccccc2C[C@H]1C(N)=O (stereo in doubt) |
| < 20 | inactive | – | CC(=O)NC(Cc1ccccc1)C(=O)N[C@@H](CCCNC(=N)N)C(=O)N[C@H](Cc1ccc(I)cc1)C(=O)N[C@H](Cc1ccc2ccccc2c1)C(N)=O (stereo in doubt) |
| < 20 | – | – | CC(=O)N[C@@H](Cc1cnc[nH]1)C(=O)N[C@@H](CCCNC(=N)N)C(=O)N[C@H](Cc1ccc(I)cc1)C(=O)NC(Cc1ccccc1)C(N)=O (stereo in doubt) |
| < 20 | – | – | CC(=O)NC(Cc1ccccc1)C(=O)N[C@@H](CCCNC(=N)N)C(=O)N[C@H](Cc1ccc(I)cc1)C(=O)N[C@@H](Cc1csc2ccccc12)C(N)=O (stereo in doubt) |
| < 20 | – | – | CC(=O)N[C@@H](CCCNC(=N)N)C(=O)N[C@@H](CCCNC(=N)N)C(=O)N[C@H](Cc1ccc(I)cc1)C(=O)NC(Cc1ccccc1)C(N)=O (stereo in doubt) |

| SMILES | Emax (Melanocortin receptor 4) [%] | inhibition [1] | inhibition [2] |
| --- | --- | --- | --- |
| CC(=O)N[C@@H](Cc1ccc(-c2ccccc2)cc1)C(=O)N[C@@H](CCCNC(=N)N)C(=O)N[C@H](Cc1ccc(I)cc1)C(=O)N1Cc2ccccc2C[C@H]1C(N)=O (HELM PEPTIDE1{[ac].[O=C([C@H](Cc1ccc(-c2ccccc2)cc1)N[*:1])[*:2]].R.[O=C([C@@H](Cc1ccc(I)cc1)N[*:1])[*:2]].[Tic].[am]}$$$$V2.0) | < 20 | – | – |
| CC(=O)N1Cc2ccccc2C[C@H]1C(=O)N[C@@H](CCCNC(=N)N)C(=O)N[C@H](Cc1ccc(I)cc1)C(=O)N[C@H](Cc1ccc2ccccc2c1)C(N)=O (HELM PEPTIDE1{[ac].[Tic].R.[O=C([C@@H](Cc1ccc(I)cc1)N[*:1])[*:2]].[O=C([C@@H](Cc1ccc2ccccc2c1)N[*:1])[*:2]].[am]}$$$$V2.0) | – | inactive | inactive |
| CC(=O)N1Cc2ccccc2C[C@H]1C(=O)N[C@@H](CCCNC(=N)N)C(=O)N[C@H](Cc1ccc(I)cc1)C(=O)N[C@@H](Cc1csc2ccccc12)C(N)=O (HELM PEPTIDE1{[ac].[Tic].R.[O=C([C@@H](Cc1ccc(I)cc1)N[*:1])[*:2]].[O=C([C@H](Cc1csc2ccccc12)N[*:1])[*:2]].[am]}$$$$V2.0) | < 20 | – | – |
